In PubChem BioAssay one finds GFP response vs DMSO, GFP response relative to DMSO and GFP response, % of DMSO data, which are given here for 16 molecules.

Calls of active or inactive are those of the source.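 How the source made its calls, unless noted: active means GFP response above 150% of the DMSO level; inconclusive means fewer than 70 events counted for a yeast strain; inactive means the rest.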

A short description of assay [1]: hit retest on RPL19A-GFP reporter strain – cell-based, S. cerevisiae, flow cytometry, cherry picks, mother/daughter gates, confirmation (AID 2270;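 active means GFP response below 50% of the DMSO control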). As to conditions: 3 h, at 10 µM, stronger effect = lower value, 100 = same GFP as DMSO wells.
Assay [2] can be described thus: yeast TOR pathway reporter LAP4-GFP change – cell-based, cherry picks, flow cytometry, mother/daughter gates, confirmation (AID 2271;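 active means GFP response above 150% of the DMSO control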;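 further: ratio of sample to DMSO plate mean so 100% equals DMSO level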). The conditions noted are these: S. cerevisiae LAP4-GFP strain, 3 h, at 10 µM, stronger effect = higher value, 100 means same as DMSO control. A digest of the protocol:
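System – GFP-fusion yeast strain · Amount – 0.2 OD600 cells · Buffer or medium – SC growth medium · Dosing – single test-compound dose, 10 µM final · Schedule – 3 h treatment at 30 °C with rotation · Detection – GFP by flow cytometry · Read-out – per-gate (all, mother, daughter) GFP response vs DMSO · Benchmarks – positive rapamycin (400 ng/mL), negative DMSO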

The nature of assay [3]: TOR pathway reporter MEP2-GFP, retest of hits – S. cerevisiae, flow cytometry GFP, cherry picks, confirmation (AID 2272;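 active means GFP response above 150% of the DMSO control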;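 further: ratio of well signal to plate DMSO mean so 100% equals DMSO level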). As to conditions: S. cerevisiae MEP2-GFP strain, 3 h, at 10 µM, stronger effect = higher value.
Assay [4] in a line: yeast AGP1-GFP fluorescence change, single-dose – cell-based, flow cytometry, S. cerevisiae, cherry picks, confirmation (AID 2273).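 Further: median GFP channel fluorescence over the whole cell population gate.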 As to conditions: S. cerevisiae AGP1-GFP strain, 3 h, at 10 µM.
A short description of assay [5]: TOR pathway CIT2 reporter hit retest – S. cerevisiae, GFP fusion, cherry picks, mother/daughter gates, confirmation (AID 2274). As to conditions: S. cerevisiae CIT2-GFP strain, flow cytometry, 3 h, at 10 µM, stronger effect = higher value.
[6] abbreviates: measured here: daughter cell gate.
The mark [7] stands for this setting: measured here: mother cell gate.
[8] abbreviates: measured here: daughter cell gate response.
Where [9] appears, read: measured here: mother cell gate response.

For `Cc1ccccc1N1C(=O)c2cccc3c(N(C)CCO)ccc(c23)C1=O`, the GFP response vs DMSO in assay [1] was 99.5% (inactive); in assay [1] (setting [6]), 99.8%; in assay [1] (setting [7]), 100%; in assay [3], 104% (inactive). For the same molecule, the GFP response relative to DMSO in assay [2] is 100% (inactive); in assay [2] (setting [8]), 99.3%; in assay [2] (setting [9]), 98.5%. Besides, the GFP response, % of DMSO was 103% (inactive) in assay [4], 101% (inactive) in assay [5], 102% in assay [5] (setting [6]) and 100% in assay [5] (setting [7]).

Turning to `Cc1ccccc1N1C(=O)CC(Sc2nnc(-c3ccccc3)o2)C1=O` (stereo unspecified), the GFP response vs DMSO in assay [1] is 94.6% (inactive); in assay [1] (setting [6]), 92.2%; in assay [1] (setting [7]), 93.2%; in assay [3], 103% (inactive). Further, the results for the GFP response relative to DMSO in assay [2], in assay [2] (setting [8]) and in assay [2] (setting [9]) were 102% (inactive), 101% and 103%, respectively. The GFP response, % of DMSO in assay [4] was 102% (inactive); in assay [5] it was 97.3% (inactive); in assay [5] (setting [6]), 97.4%; in assay [5] (setting [7]) it was 96.8%.

As for `COc1cc(/C=N/Nc2nc(C)cc(=O)[nH]2)ccc1O`, the GFP response vs DMSO is 100% (inactive) in assay [1], 104% in assay [1] (setting [6]), 98.8% in assay [1] (setting [7]) and 106% (inactive) in assay [3]. Also, the figures for the GFP response relative to DMSO in assay [2], in assay [2] (setting [8]) and in assay [2] (setting [9]) were 87.2% (inactive), 89.3% and 86.7%, respectively. In addition, the GFP response, % of DMSO is 105% (inactive) in assay [4], 117% (inactive) in assay [5], 121% in assay [5] (setting [6]) and 115% in assay [5] (setting [7]).

As for `COC(=O)c1ccc(/C=C/C(=O)c2ccc(OC)c(OC)c2)cc1`, the GFP response vs DMSO in assay [1] was 101% (inactive); in assay [1] (setting [6]), 101%; in assay [1] (setting [7]), 99.6%; in assay [3], 104% (inactive). Besides, the results for the GFP response relative to DMSO in assay [2], in assay [2] (setting [8]) and in assay [2] (setting [9]) were 113% (inactive), 110% and 117%, respectively. Moreover, the GFP response, % of DMSO was 102% (inactive) in assay [4], 104% (inactive) in assay [5], 106% in assay [5] (setting [6]) and 102% in assay [5] (setting [7]).

As for `Cc1noc2ncnc(Sc3ccc(Br)cc3)c12`, the GFP response vs DMSO in assay [1] is 97.2% (inactive); in assay [1] (setting [6]) it was 94.2%; in assay [1] (setting [7]), 94.7%; in assay [3] it was 103% (inactive). The results for the GFP response relative to DMSO in assay [2], in assay [2] (setting [8]) and in assay [2] (setting [9]) were 137% (inactive), 133% and 135%, respectively. Further, the GFP response, % of DMSO was 98.8% (inactive) in assay [4], 108% (inactive) in assay [5], 106% in assay [5] (setting [6]) and 105% in assay [5] (setting [7]).

On to `COc1ccc(OC)c(S(=O)(=O)N2Cc3ccccc3CC2C(=O)O)c1` (stereo unspecified), for which the GFP response vs DMSO in assay [1] is 100% (inactive); in assay [1] (setting [6]) it was 101%; in assay [1] (setting [7]), 99.4%; in assay [3], 106% (inactive). Moreover, the figures for the GFP response relative to DMSO in assay [2], in assay [2] (setting [8]) and in assay [2] (setting [9]) were 104% (inactive), 101% and 106%, respectively. The GFP response, % of DMSO is 102% (inactive) in assay [4], 101% (inactive) in assay [5], 103% in assay [5] (setting [6]) and 103% in assay [5] (setting [7]).

Consider `O=C(/C=C/c1c(F)cccc1Cl)c1ccc(O)cc1`, for which the GFP response vs DMSO in assay [1] was 94.3% (inactive); in assay [1] (setting [6]), 94%; in assay [1] (setting [7]), 94.6%; in assay [3], 105% (inactive). The GFP response relative to DMSO in assay [2] was 144% (inactive); in assay [2] (setting [8]), 137%; in assay [2] (setting [9]), 152%. In addition, the GFP response, % of DMSO was 105% (inactive) in assay [4], 94.7% (inactive) in assay [5], 93.7% in assay [5] (setting [6]) and 93.7% in assay [5] (setting [7]).

For the molecule `Cc1ccc(Sc2ccc([N+](=O)[O-])cc2[N+](=O)[O-])nc1`, the GFP response vs DMSO is 99.7% (inactive) in assay [1], 101% in assay [1] (setting [6]), 100% in assay [1] (setting [7]) and 97.8% (inactive) in assay [3]. Also, the GFP response relative to DMSO in assay [2] was 103% (inactive); in assay [2] (setting [8]) it was 100%; in assay [2] (setting [9]), 105%. For the same molecule, the GFP response, % of DMSO in assay [4] was 97.4% (inactive); in assay [5], 104% (inactive); in assay [5] (setting [6]), 99.7%; in assay [5] (setting [7]) it was 105%.

`COc1ccc(C(=O)NC(=S)Nc2ccc(CN3CCOCC3)cc2)cc1`: the GFP response vs DMSO in assay [1] was 101% (inactive); in assay [1] (setting [6]), 98.8%; in assay [1] (setting [7]) it was 99.9%; in assay [3] it was 99% (inactive). The results for the GFP response relative to DMSO in assay [2], in assay [2] (setting [8]) and in assay [2] (setting [9]) were 99.5% (inactive), 99.1% and 99.4%, respectively. Further, the GFP response, % of DMSO in assay [4] is 101% (inactive); in assay [5] it was 98.8% (inactive); in assay [5] (setting [6]), 99.2%; in assay [5] (setting [7]), 98.1%.

With `CCOc1ccc(S(=O)(=O)n2ccnc2C)cc1`, the GFP response vs DMSO was 99.7% (inactive) in assay [1], 100% in assay [1] (setting [6]), 98.4% in assay [1] (setting [7]) and 102% (inactive) in assay [3]. In addition, the GFP response relative to DMSO in assay [2] was 96.2% (inactive); in assay [2] (setting [8]), 97.2%; in assay [2] (setting [9]), 98.3%. The GFP response, % of DMSO was 102% (inactive) in assay [4], 104% (inactive) in assay [5], 103% in assay [5] (setting [6]) and 104% in assay [5] (setting [7]).

Regarding `CN(C(=O)c1cccnc1)c1nc(-c2ccccc2)cs1`, the GFP response vs DMSO in assay [1] was 97.6% (inactive); in assay [1] (setting [6]), 97.3%; in assay [1] (setting [7]) it was 95%; in assay [3] it was 106% (inactive). The GFP response relative to DMSO in assay [2] was 102% (inactive); in assay [2] (setting [8]), 99%; in assay [2] (setting [9]), 102%. In addition, the GFP response, % of DMSO is 96.1% (inactive) in assay [4], 98.6% (inactive) in assay [5], 99.3% in assay [5] (setting [6]) and 96% in assay [5] (setting [7]).

For the molecule `O=[N+]([O-])c1cccc(-c2ccc(/C=N/Nc3nc(N4CCCCC4)nc(N4CCCCC4)n3)o2)c1`, the GFP response vs DMSO in assay [1] was 96.8% (inactive); in assay [1] (setting [6]), 94.3%; in assay [1] (setting [7]) it was 98.2%; in assay [3], 108% (inactive). Besides, the GFP response relative to DMSO is 118% (inactive) in assay [2], 114% in assay [2] (setting [8]) and 123% in assay [2] (setting [9]). Moreover, the GFP response, % of DMSO is 105% (inactive) in assay [4], 101% (inactive) in assay [5], 95.2% in assay [5] (setting [6]) and 102% in assay [5] (setting [7]).

Consider `O=C(/C=C/c1ccc(-c2ccccc2[N+](=O)[O-])o1)c1ccc(Br)cc1`, for which the GFP response vs DMSO in assay [1] is 96.4% (inactive); in assay [1] (setting [6]), 97.6%; in assay [1] (setting [7]), 96.7%; in assay [3], 105% (inactive). The GFP response relative to DMSO in assay [2] was 121% (inactive); in assay [2] (setting [8]) it was 118%; in assay [2] (setting [9]), 126%. Besides, the GFP response, % of DMSO in assay [4] was 94.1% (inactive); in assay [5] it was 101% (inactive); in assay [5] (setting [6]), 105%; in assay [5] (setting [7]), 99.7%.

On to `CCOc1c(Br)ccc2c1sc1nc[nH]c(=O)c12`, for which the GFP response vs DMSO in assay [1] was 101% (inactive); in assay [1] (setting [6]), 99.8%; in assay [1] (setting [7]), 100%; in assay [3], 103% (inactive). In addition, the GFP response relative to DMSO in assay [2] is 105% (inactive); in assay [2] (setting [8]), 99%; in assay [2] (setting [9]), 108%. For the same molecule, the GFP response, % of DMSO in assay [4] was 99.1% (inactive); in assay [5] it was 100% (inactive); in assay [5] (setting [6]), 97.6%; in assay [5] (setting [7]), 100%.

In the case of `CC(=O)SC(C[N+](=O)[O-])c1cn(C(C)=O)c2ccccc12` (stereo unspecified), the GFP response vs DMSO is 98.6% (inactive) in assay [1], 102% in assay [1] (setting [6]), 90.1% in assay [1] (setting [7]) and 96.8% (inactive) in assay [3]. For the same molecule, the GFP response relative to DMSO in assay [2] was 242% (active); in assay [2] (setting [8]), 216%; in assay [2] (setting [9]) it was 236%. For the same molecule, the GFP response, % of DMSO was 98% (inactive) in assay [4], 94.4% (inactive) in assay [5], 97.4% in assay [5] (setting [6]) and 88.2% in assay [5] (setting [7]).

Turning to `COCc1cc(=O)[nH]c(SCCS(=O)(=O)c2ccc(Cl)cc2Cl)n1`, the GFP response vs DMSO in assay [1] is 110% (inactive); in assay [1] (setting [6]) it was 115%; in assay [1] (setting [7]), 107%; in assay [3] it was 100% (inactive). In addition, the values for the GFP response relative to DMSO in assay [2], in assay [2] (setting [8]) and in assay [2] (setting [9]) were 102% (inactive), 100% and 105%, respectively. Also, the GFP response, % of DMSO is 103% (inactive) in assay [4], 119% (inactive) in assay [5], 119% in assay [5] (setting [6]) and 116% in assay [5] (setting [7]).
